Laboratory results as given in article PMC11342948 (International Journal of Nanomedicine, 2024).

Assays:
MPTP-induced PD model [1] = assay: Dopamine and its metabolites in the striatum; type: in vivo, C57BL/6J mice; conditions: for dopamine levels: L-Dopa 4.95 mg/kg, ECH 13 mg/kg
[2] = Evans blue BBB integrity test; type: in vivo, mice; conditions: Evans blue 50 mg/kg intravenously, 30 minutes
MPTP-induced PD model [3] = assay: Oxidative stress assay in the striatum; type: in vivo, C57BL/6J mice; conditions: vs MPTP cohort
Outline: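 The MPTP mouse model used male C57BL/6J mice given 30 mg/kg/day i.p. for 5 days, with daily i.v. test compound at 13 mg/kg. After day-16 behaviour and perfusion, striatum was homogenised in 1% triton (1 g/9 mL) and spun at 15294 g, 4°C, 10 min. SOD, GSH-PX and MDA in the supernatant were measured with commercial kits per the manufacturer.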

MPTP-induced PD model [4] = assay: Tyrosine hydroxylase immunohistochemical staining; type: in vivo, C57BL/6J mice
Outline: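 In the same MPTP model (30 mg/kg/day i.p., 5 days; daily i.v. test compound), perfused brains were cut into 5 μm coronal sections. These were incubated with rabbit polyclonal anti-TH (1:400, PBS) overnight at 4°C, then HRP secondary (1:200), with DAB detection. Striatal TH fiber immunoreactivity was quantified by image analysis. TH-positive neurons were counted in every sixth section through the substantia nigra.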

MPTP-induced PD model [5] = assay: Behavioral assays; type: in vivo, C57BL/6J mice
Outline: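 Male C57BL/6J mice (8 weeks, 22–25 g), 12 per cohort, given MPTP 30 mg/kg/day i.p. in 0.9% saline for 5 days, with daily i.v. test compound (13 mg/kg, free or liposomal), L-Dopa 4.95 mg/kg or saline. On day 16: 10-min video-tracked open field (50 cm box, 30×30 cm centre) and vertical pole descent (1.5 cm × 55 cm, head up; T-turn, T-total). n=8, mean ± SD.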

bEnd.3 monolayer = assay: In vitro BBB penetration, transwell model; conditions: 2 μg/mL
[6] = open-field test, day 16, vs MPTP-treated mice
[7] = pole test, day 16, vs MPTP-treated cohort

Compound: CN1CC=C(c2ccccc2)CC1 [MPTP, 1-methyl-4-phenyl-1,2,3,6-tetrahydropyridine]
- dopamine levels, reduction compared to the control (MPTP-induced PD model [1]; MPTP 30 mg/kg i.p. five days): 2.65 fold
- dopamine levels (MPTP-induced PD model [1]; MPTP 30 mg/kg i.p. five days): 0.95 ± 0.15 ng/mg of wet striatum tissue
- BBB integrity (Evans blue levels in brain tissue) [2]: did not compromise BBB integrity

Compound: N[C@@H](Cc1ccc(O)c(O)c1)C(=O)O [L-Dopa, levodopa]
- DOPAC levels, increase compared to the MPTP cohort (MPTP-induced PD model [1]): 1.59 fold
- HVA levels, increase compared to the MPTP cohort (MPTP-induced PD model [1]): 1.63 fold
- dopamine levels (MPTP-induced PD model [1]; MPTP 30 mg/kg i.p. five days): 1.27 ± 0.09 ng/mg of wet striatum tissue
- GSH-PX levels (MPTP-induced PD model [3]): significantly elevated
- MDA levels (MPTP-induced PD model [3]): reducing
- SOD levels (MPTP-induced PD model [3]): significantly elevated
- MPTP-induced reduction in TH immunoreactivity in the striatum (MPTP-induced PD model [4]; striatum): effectively counteracted
- TH-positive neuron counts in the substantia nigra (MPTP-induced PD model [4]; substantia nigra): partially restored
- average speed (MPTP-induced PD model [5]; [6]): increased
- movement within the central area (MPTP-induced PD model [5]; [6]): significantly improved
- percentage of time spent in the center (MPTP-induced PD model [5]; [6]): increased
- time spent immobile (MPTP-induced PD model [5]; [6]): decreasing
- total distance traveled (MPTP-induced PD model [5]; [6]): increased
- T-total (MPTP-induced PD model [5]; [7]): significantly reduced
- T-turn (MPTP-induced PD model [5]; [7]): significantly reduced

Compound: Echinacoside [Free ECH]
- dopamine levels (MPTP-induced PD model [1]; MPTP 30 mg/kg i.p. five days): 1.27 ± 0.36 ng/mg of wet striatum tissue
- neuroprotection (TH immunohistochemistry) (MPTP-induced PD model [4]; compared to the MPTP cohort / other treatments): did not provide significant neuroprotection

Compound: O=C([O-])c1ccccc1-c1c2ccc(=O)cc-2oc2cc([O-])ccc12.[Na+].[Na+] [fluorescein sodium]
- apparent permeability coefficient (bEnd.3 monolayer): 6.92 ± 3.92×10^−6 cm/s
